Rows were chosen to be rich in hits. Some 5.1% of all compounds tested hit in one or more screens of this group.
APP 5'UTR act = APP 5'UTR luciferase reporter activation | SH-SY5Y APP 5'UTR luciferase reporter, luminescence; zero percent = DMSO vehicle wells | activation, % at 2 µM | actives 1% (n = 190,000) | AID 1276;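 active means activation above a set limit, based on mean plus 3 SD of controls, cut at about 140% in these data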
STAT3 blocker = reduces IL-6 driven STAT3 reporter signal | U3A cells, IL-6 STAT3-luciferase reporter, luminescence; host cell line lacks STAT1 | inhibition, % at 5.5 µM | actives 0.89% (n = 190,000);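 active means inhibition above the mean inhibition across all screened compounds plus 3 SD, cut at about 44% in these data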
STAT3 act = increases IL-6 driven STAT3 reporter signal. actives 0.91% (n = 190,000). activation (% of control), % at 5.6 µM. U3A cells, IL-6 STAT3-luciferase reporter, luminescence; 100% = signal with IL-6 EC80 alone. AID 871;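 active means activation above the screen-wide mean of compound activation plus 3 SD, cut at about 130% in these data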
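Material: STAT1-lacking human U3A cells, STAT3 luciferase reporter | Benchmarks: IL-6-only wells as 100% reference | Probe or stimulus: IL-6 (33 ng/mL) | Timing: Compound 1 h, then IL-6 6 h at 37 °C | Detection: Luminescence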
STAT1 inh = inhibitors of IFN-gamma induced STAT1 signaling | NIH 3T3 STAT1-luciferase reporter, luminescence | inhibition, % at 5.5 µM | actives 0.35% (n = 200,000) | AID 920;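 active means inhibition above a set limit, the mean inhibition across all tested compounds plus 3 SD, cut at about 34% in these data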
STAT1 act = increases IFN-gamma driven STAT1 reporter signal; NIH 3T3 STAT1-luciferase reporter, luminescence; 100% = IFN-gamma alone, no compound; activation (% of control), % at 5.5 µM; actives 2.6% (n = 200,000); AID 932;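 active means activation above the screen-wide mean activation plus 3 SD, cut at about 130% in these data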
NF-kB expr up = NF-kB expression increase, human neuronal cells. NF-kB reporter expression; hits give high values. fold change at 12.5 µM. actives 1.6% (n = 190,000); in the data active means fold change above about 3.3
STAT1 act conf = confirmation of STAT1 signaling activators; shares compounds with STAT1 act; NIH 3T3 STAT1-luciferase reporter, IFN-gamma potentiation, luminescence; 100% = IFN-gamma EC80 alone, no compound; activation (% of control), % at 5.7 µM; actives 97% (n = 1,200); AID 1262;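 active means activation above a set limit carried over from the earlier primary STAT1 screen, cut at about 140% in these data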
NFkB act = counter-screen for STAT1 activators: NF-kappaB activation | shares compounds with STAT1 act | HEK293T NF-kB luciferase reporter, TNF-alpha stimulated, luminescence; 100% = TNF-alpha with vehicle only | activation (% of control), % at 5.7 µM | actives 43% (n = 1,200);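 active means activation above the mean of solvent-only control wells plus 3 SD, set per campaign, cut at about 130% in these data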;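 further: TNF-alpha given at a submaximal dose yielding about 80% of full reporter signal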
STAT3 act 2 = human STAT3 activation in STAT1 activator counter-screen; shares compounds with STAT1 act; U3A cells STAT3-luciferase reporter, IL-6, luminescence; cells lack STAT1; 100 = IL-6 alone, no compound effect; activation (% of control), % at 5.7 µM; actives 46% (n = 1,200); AID 1316;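 active means activation above the solvent-only control well mean plus 3 SD, set per plate batch, cut at about 110% in these data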;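 further: higher means more STAT3 reporter activation so hits are non-selective activators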
Each line names hits and unclear results; the compound was inactive in the other large screens (follow-up assays come after a bar, where shown).

O=c1c2ccccc2cnn1-c1ccc(Cl)cc1	STAT1 act 166, NF-kB expr up 5.1 | STAT1 act conf 192 | NFkB act inactive | STAT3 act 2 128
c1ccc(-c2nnc(-c3cccc(-c4nnc(-c5ccccc5)o4)c3)o2)cc1	none (no result: NF-kB expr up)
CCCC(=Nc1ccccc1OC)C1=C(O)CC(c2ccccc2)CC1=O (stereo not drawn)	none
Cc1ccnc(NC(=O)Nc2ccc3c(c2)N(C)C(=O)CS3)c1	STAT1 act 181 | STAT1 act conf 192 | NFkB act 135 | STAT3 act 2 inactive
Brc1ccccc1OCCCn1cnc2ccccc21	STAT1 act 157.6, NF-kB expr up 6.73 | STAT1 act conf 185.5 | NFkB act 137.8 | STAT3 act 2 inactive
COc1ccc(C(=O)N2CCc3ccccc32)cc1	none
CC(/C=N/NC(=O)c1sc(N)nc1C)=C\c1ccccc1	STAT1 act 153 | STAT1 act conf 146 | NFkB act inactive | STAT3 act 2 inactive
Cc1ccccc1NC(=O)CCC(=O)OCC(=O)c1ccc(-c2ccccc2)cc1	none
CCOC(=O)c1cnc2c(-c3ccccc3)cnn2c1C	APP 5'UTR act 155.0, STAT1 act 154.3, NF-kB expr up 7.26 | STAT1 act conf 198.1 | NFkB act 134.7 | STAT3 act 2 inactive
Cc1ccnc(NC(=O)Nc2ccc(Br)cc2Cl)c1	APP 5'UTR act 165, STAT1 act 168 | STAT1 act conf 257 | NFkB act inactive | STAT3 act 2 inactive
CCCn1c(NC(=O)c2ccc(F)cc2)nc2ccccc21	none
O=C(CNc1cccc2ccccc12)c1ccc([N+](=O)[O-])cc1	none
CCCCOc1ccc(Br)cc1/C(C)=N/NC1=NCCN1	none
Cc1cccc(/C=C/c2nc3ccccc3c(=O)n2Cc2ccccc2)c1	none
Cc1c(C#N)c(O)n(CCO)c(=O)c1N=Nc1ccc(S(N)(=O)=O)cc1	none
COc1ccc(-c2nc(CCl)cs2)cc1	none
CC(=O)c1cc(N2CCC(C(=O)O)CC2)ccc1[N+](=O)[O-]	none
Cc1sc2nc3ccc(N4CCCCC4)nn3c(=O)c2c1C	none
CC(C)CCNC(=O)c1ccc2c(SCC(=O)O)c3c(nc2c1)CCCC3	none
O=c1cc(/C=C/c2ccccc2)oc2ccccc12	STAT1 act 156, NF-kB expr up 4.6 | STAT1 act conf 192 | NFkB act 136 | STAT3 act 2 124
Cc1ccsc1C(=O)N/N=C/c1ccc2c(c1)OCO2	APP 5'UTR act 158, STAT1 act 161, NF-kB expr up 6.2 | STAT1 act conf 226 | NFkB act inactive | STAT3 act 2 inactive
Cc1onc(-c2c(F)cccc2Cl)c1C(=O)NCCO	none
Cc1nc(C)c(Cc2ccccc2Cl)c(=O)[nH]1	none
COc1ccc2c(c1)CC/C2=N\OC(=O)c1ccccc1C	APP 5'UTR act 153, STAT1 act 159, NF-kB expr up 5.9 | STAT1 act conf 182 | NFkB act 134 | STAT3 act 2 inactive
COC(=O)c1sccc1NC(=O)Nc1cccc(C)c1	STAT1 act 158.7 | STAT1 act conf 177.1 | NFkB act 133.8 | STAT3 act 2 123.4
CC(Sc1nnc(COc2ccc(Cl)cc2)n1Cc1ccccc1)C(=O)O (stereo not drawn)	none
CC(=O)NCCc1cc2ccc(C)c(C)c2[nH]c1=O	none
CCOC(=O)CSc1nc(-c2ccncc2)ccc1C#N	APP 5'UTR act 185, STAT1 act 159, NF-kB expr up 8.9 | STAT1 act conf 190 | NFkB act inactive | STAT3 act 2 inactive
COc1ccc(-c2nn(-c3ccccc3)cc2N)cc1	STAT1 act 165, NF-kB expr up 4 | STAT1 act conf 159 | NFkB act inactive | STAT3 act 2 164
CS(=O)(=O)c1cnc2c(S(=O)(=O)c3ccccc3)cnn2c1N	none
O=C(/C(C=Nc1ccc(Br)cc1)=C(/O)c1ccco1)C(F)(F)F	APP 5'UTR act 171, STAT1 act 166, NF-kB expr up 5.7 | STAT1 act conf 201 | NFkB act inactive | STAT3 act 2 inactive
CN(C)/C=C1\C(=O)N(c2ccc([N+](=O)[O-])cc2)N=C1c1ccccc1	STAT1 act 184 | STAT1 act conf 173 | NFkB act inactive | STAT3 act 2 120
COc1ccc(CCC(C)Nc2cccc(C)c2)cc1 (stereo not drawn)	none
Cn1c(O)c(C=Nc2ccc(Br)cc2)sc1=O	APP 5'UTR act 165, STAT1 act 160 | STAT1 act conf 189 | NFkB act 136 | STAT3 act 2 inactive
Cc1cc(NC(=O)COC(=O)c2ccccc2S(=O)(=O)N(C)c2ccccc2)no1	none
O=C(NC(=S)Nc1cnc2ccccc2c1)c1ccccc1	STAT1 act 155, NF-kB expr up 4 | STAT1 act conf 186 | NFkB act inactive | STAT3 act 2 132
COc1ccc(C(=O)/C=C\N2CCOCC2)cc1	none
Cc1cccc2c1-c1sc(C(=O)Nc3nccs3)cc1CO2	STAT1 act 160 | STAT1 act conf 190 | NFkB act inactive | STAT3 act 2 inactive
CCN(CC)S(=O)(=O)c1ccc(NC2c3ccccc3C(=O)N2Cc2ccco2)cc1 (stereo not drawn)	none
CCC(=O)Nc1nc(C)c(-c2csc(Nc3ccccn3)n2)s1	STAT1 act 157 | STAT1 act conf 161 | NFkB act inactive | STAT3 act 2 inactive
Cc1cc(C)n(-c2ccc(C(=O)Nc3sccc3C(N)=O)cc2)n1	APP 5'UTR act 171, STAT1 act 163 | STAT1 act conf 211 | NFkB act inactive | STAT3 act 2 inactive
COc1ccc(Nc2nccc3c2nnn3C)cc1	APP 5'UTR act 136.7, STAT1 act 153.8 | STAT1 act conf 167.5 | NFkB act inactive | STAT3 act 2 inactive
CC(C)C(=O)Nc1cccc(-c2cn3ccsc3n2)c1	none
COc1ccc(-c2cn3cc(Cl)ccc3n2)cc1OC	none
N#C/C(=C\c1cccs1)C(=O)Nc1nccs1	STAT1 act 207, NF-kB expr up 4.1 | STAT1 act conf 229 | NFkB act 150 | STAT3 act 2 114
Cc1ccc(NC(=O)c2c(C)nc3ccccn23)cc1C	APP 5'UTR act 168, STAT1 act 154, NF-kB expr up 3.8 | STAT1 act conf 191 | NFkB act 139 | STAT3 act 2 inactive
